Screening results deposited in PubChem by several laboratories.
T cell modulator: modulates CD8 T cell binding to vesicles | 2C CD8+ T cell-vesicle binding, flow cytometry; stronger effect = lower value | response (vesicle binding), % at 7 µM | actives 0.068% (n = 330,000);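 active = response, share of CD8 T cells binding vesicles, and their 90th percentile fluorescence all below set limits, cut at about 80% in these data, passing the limit was not always enough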;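 also: values below 100% mean blocked vesicle binding to the CD8+ T cells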
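Test system: purified 2C TCR transgenic mouse naive CD8+ T cells. Probe or stimulus: QL9-peptide-loaded Drosophila micro-vesicles bearing Ld, ICAM-1 and B7-1. Incubation: binding step 1.5 h, 37 °C, antibody labelling 20 min, ice. Measured by: flow cytometry of vesicle-bound cells.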
Mcl1-Bid inh: disrupts binding of human Mcl-1 to Bid peptide; Q07820; TR-FRET Mcl-1/Bid-Dy647 peptide binding, 1536-well; inhibition, % at 21.7 µM; actives 0.97% (n = 220,000);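 active = compounds that cut the binding signal by more than half at the single screening dose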;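 also: His-tagged Mcl-1 with europium anti-His antibody binding Bid BH3 peptide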
Target sequence (Q07820 whole entry, looked up): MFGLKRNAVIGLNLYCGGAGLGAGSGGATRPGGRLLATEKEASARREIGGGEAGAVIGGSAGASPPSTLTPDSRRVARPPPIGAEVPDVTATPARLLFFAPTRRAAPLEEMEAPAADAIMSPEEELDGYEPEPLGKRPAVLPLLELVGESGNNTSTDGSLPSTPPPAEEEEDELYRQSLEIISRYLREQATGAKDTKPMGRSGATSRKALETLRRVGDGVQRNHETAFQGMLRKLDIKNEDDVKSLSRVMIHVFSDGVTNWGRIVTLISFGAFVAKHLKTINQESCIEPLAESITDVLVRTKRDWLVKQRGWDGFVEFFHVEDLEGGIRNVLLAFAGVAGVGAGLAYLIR
Bim-Mcl-1: inhibitors of Bim-Mcl-1 interaction, human | Bead-based flow cytometry, Bim peptide-Mcl-1 binding | inhibition, % at 10 µM | actives 0.1% (n = 190,000) | AID 1009; in the data active = inhibition above about 40%
Pemphigus Ab inh: blocks pemphigus antibody binding to human desmoglein-3; P32926; DSG3-coupled beads, scFv-anti-DSG3-GFP binding, flow cytometry; stronger effect = lower value; binding (percent of control), % at 10 µM; actives 0.48% (n = 310,000); AID 588358;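 active = binding more than 3 SD below its plate's average and above zero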;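 also: hits lower antibody fragment binding to DSG3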
MCL1-BIM inh: disrupts human MCL1 binding to BIM-BH3 peptide | AID 2057 | actives 0.68% (n = 320,000) | Q07820 | GST-MCL1 / FITC-Bim-BH3 fluorescence polarization | inhibition, % at 10.9 µM;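 active = inhibition above the mean inhibition of all tested compounds plus 3 SD, set per campaign, cut at about 40% in these data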;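 also: higher means more loss of mP so more displacement of Bim peptide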
Mcl1-Noxa inh: disrupts binding of human Mcl-1 to Noxa peptide; Q07820; TR-FRET Mcl-1/Noxa peptide binding, 2 h; inhibition, % at 21.7 µM; actives 1.5% (n = 220,000); AID 1022;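 active = compounds that cut the protein-peptide binding signal by more than 50% relative to plate controls in a single-dose test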;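 also: His-tagged Mcl-1 with rhodamine Noxa BH3 peptide and terbium anti-His antibody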
Hits are given with their value; i = inactive; nt = no result given. Only some compounds are listed: those with a hit (about 2.3% of all), similar ones and a draw of the others.

SMILES	T cell modulator	Mcl1-Bid inh	Bim-Mcl-1	Pemphigus Ab inh	MCL1-BIM inh	Mcl1-Noxa inh
C=CCn1c(SCC(=O)Nc2sccc2C(N)=O)nc2ccc(Cl)cc2c1=O	i	61	i	i	i	i
c1ccc2nc3c(cc2c1)CCCCC3	i	i	nt	i	i	i
CCCc1ccc(/C=C2\C(=O)c3ccccc3C(O)=C2C(=O)OCC)cc1	i	i	i	nt	i	88
FC(F)(F)c1ccc(/C=N/N2CCN(Cc3cccc4ccccc34)CC2)cc1	i	i	i	i	i	i
BrC(=C\c1ccccc1)/C=N/N1CCN(c2ccccc2)CC1	i	i	43.0	i	i	i
O=C(/C=C/Nc1cccc(F)c1)c1ccco1	i	87	i	i	i	i
CCOc1ccc(CC(=O)NNC(=S)NCCc2ccccc2)cc1	i	i	i	66	i	i
Cc1cccc([C@@H]2[C@@H]3C(=O)N(Cc4ccccc4)C(=O)[C@@H]3[C@]3(Cc4ccccc4)C(=O)N(c4ccc(C(F)(F)F)cc4)C(=O)N23)c1	i	nt	nt	i	i	nt
COc1cc(CNC[C@H]2O[C@@H](n3cc(C)c(=O)[nH]c3=O)C[C@@H]2O)ccc1OCc1cccc(Cl)c1	nt	nt	nt	i	nt	nt
Cc1[nH]n(C(N)=S)c(=O)c1N=Nc1cccc(Cl)c1	i	nt	nt	i	i	nt
Clc1ccc(SCCn2ccnc2)cc1	i	67	i	i	i	i
COc1ccc(N(C)S(=O)(=O)c2cccc(C(=O)OCC(=O)N3CC(C)CC(C)C3)c2)cc1 (centres undefined)	i	nt	nt	i	nt	nt
CCOc1cc(Br)cc(/C=C2\SC(=Nc3ccccc3)NC2=O)c1O	i	nt	nt	i	i	nt
CCN(CC(=O)Nc1ccc(NC(C)=O)cc1)C(=O)c1ccc(=O)n(C)n1	i	nt	nt	i	i	nt
CCOC(=O)C1CCCN(C(=O)Cn2nc(C)c3c(C)n(-c4ccccc4)nc3c2=O)C1 (centres undefined)	i	nt	nt	i	i	nt
Cc1ccc(C)c(NC(=O)CCC(=O)N/N=C/c2cc([N+](=O)[O-])ccc2O)c1	i	i	i	i	i	i
Nc1c(C(=O)NCc2ccco2)sc2nc3c(cc12)C(=O)CCC3	i	i	i	i	i	87.8
O=C(CN1C(=O)/C(=C2/SC(=S)N(CCS(=O)(=O)O)C2=O)c2ccccc21)Nc1cccc(C(F)(F)F)c1	i	nt	nt	82.3	nt	nt
CCN1C(=O)N(C(C)=O)C2C1N(C(C)=O)C(=O)N2C(C)=O (centres undefined)	i	53	i	i	i	i
COc1ccc2c(c1OC)C(=O)OC2	i	i	i	i	i	i
COC(=O)C1C/C(=N/NS(=O)(=O)c2ccc(C)cc2)CS1 (centres undefined)	i	nt	nt	i	nt	nt
O=C(NCCc1ccccc1)C1CCN(C(=O)Nc2ccccc2)CC1	i	nt	nt	i	i	nt
CCN1CCN(c2nc(-c3cccnc3)nc3ccccc23)CC1	i	i	i	i	i	66
O=C(O)c1cc(-n2nnnc2SCc2ccccc2F)ccc1Cl	i	i	i	74	i	i
CCc1ccc(S(=O)(=O)/N=C2\C=CC(=O)c3ccccc32)cc1	i	i	i	nt	i	87
SMILES	T cell modulator	Mcl1-Bid inh	Bim-Mcl-1	Pemphigus Ab inh	MCL1-BIM inh	Mcl1-Noxa inh
C/C=C/C1=CC(=O)C[C@H](c2ccc3c(c2)OCO3)C1	i	nt	nt	i	i	nt
O=C(c1ccc(F)cc1)C1CCN(Cc2ccccc2)CC1	nt	nt	nt	i	nt	nt
CC1(C)CC(=O)C=C(c2cc3ccccc3s2)C1	i	nt	nt	85.5	i	nt
Cn1c2c(c(=O)n(C)c1=O)C(NS(=O)(=O)c1ccccc1)(C(F)(F)F)C(=O)N2 (centres undefined)	i	i	i	i	i	51
COc1nc(Nc2ccc(O)cc2)nc(OC(C(F)(F)F)C(F)(F)F)n1	i	i	i	i	i	i
O=C(CCNS(=O)(=O)c1ccccc1F)OCc1ccccc1Cl	i	nt	nt	i	nt	nt
O=C(NC1CCC(O)CC1)c1ccc(-c2ccc([N+](=O)[O-])cc2)o1 (centres undefined)	i	i	nt	i	i	71
O=c1c(OCc2ccccc2)cccn1Cc1ccccc1	nt	nt	nt	i	nt	nt
CC1CCc2c(sc(NC(=O)/C=C/c3cccs3)c2C(=O)O)C1 (centres undefined)	i	nt	nt	59	i	nt
COc1ccc2sc3ccccc3c(=O)c2c1	i	i	i	i	i	i
